How the values were obtained:
Type in all cases: cell-based
MCF-7 cell line = test: MTT assay, breast cancer MCF-7 cell line; conditions: Homo sapiens, MCF7, 48 h, read-out: IC50 against MCF-7
Method in brief: (§1)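 Test compound dissolved in PBS with 0.5% DMSO and diluted in the same solvent. Cells were grown in DMEM with 10% FBS and 1% penicillin-streptomycin at 37 °C, 5% CO2. They were trypsinised, seeded and held 48 h, then given fresh medium. Exposure was 15.62–500 μM for 48 h. MTT (0.5 mg.mL−1) ran 4 h, formazan was dissolved in DMSO, and A570 read. Six vehicle wells per plate served as control. Viability was computed, in triplicate, as mean ± SD.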

A-375 cell line = test: MTT assay, melanoma A-375 cell line; conditions: Homo sapiens, A-375, 48 h, read-out: IC50 against A-375
Method in brief: as §1

HEK-293 cell line = test: MTT toxicity assay, normal cell line HEK-293; conditions: Homo sapiens, HEK293, 48 h, read-out: IC50 against HEK-293
Method in brief: as §1

| IC50 (MCF-7 cell line) [µM] | IC50 (A-375 cell line) [µM] | Compound | IC50 (HEK-293 cell line) [µM] |
| --- | --- | --- | --- |
| 245 ± 2.3 | 323 ± 2.6 | CCCCCCCCn1cc(CN2CCN(c3nc4c(c(=O)n(C)c(=O)n4C)n3C)CC2)nn1 [Compound 12j, 1,3,7-Trimethyl-8-(4-((1-octyl-1H-1,2,3-triazol-4-yl)methyl)piperazin-1-yl)-3,7-dihydro-1H-purine-2,6-dione] | 418 ± 2.4 |
| > 500 | > 500 | Cn1c(=O)c2c(nc(N3CCN(Cc4cn(CCCc5ccccc5)nn4)CC3)n2C)n(C)c1=O [Compound 12d, 1,3,7-Trimethyl-8-(4-((1-(3-phenylpropyl)-1H-1,2,3-triazol-4-yl)methyl)piperazin-1-yl)-3,7-dihydro-1H-purine-2,6-dione] | > 500 |
| > 500 | > 500 | Cn1c(=O)c2c(nc(N3CCN(Cc4cn(CCCCCN5C(=O)c6ccccc6C5=O)nn4)CC3)n2C)n(C)c1=O [Compound 12l, 8-(4-((1-(5-(1,3-Dioxoisoindolin-2-yl)pentyl)-1H-1,2,3-triazol-4-yl)methyl)piperazin-1-yl)-1,3,7-trimethyl-3,7-dihydro-1H-purine-2,6-dione] | > 500 |
| 306 ± 1.8 | 498 ± 2 | CCCCCCCn1cc(CN2CCN(c3nc4c(c(=O)n(C)c(=O)n4C)n3C)CC2)nn1 [Compound 12h, 8-(4-((1-Heptyl-1H-1,2,3-triazol-4-yl)methyl)piperazin-1-yl)-1,3,7-trimethyl-3,7-dihydro-1H-purine-2,6-dione] | > 500 |
| > 500 | > 500 | Cn1c(=O)c2c(nc(N3CCN(Cc4cn(CCCCCN5C(=O)c6ccccc6S5(=O)=O)nn4)CC3)n2C)n(C)c1=O [Compound 12o, 8-(4-((1-(5-(1,1-Dioxido-3-oxobenzo[d]isothiazol-2(3H)-yl)pentyl)-1H-1,2,3-triazol-4-yl)methyl)piperazin-1-yl)-1,3,7-trimethyl-3,7-dihydro-1H-purine-2,6-dione] | > 500 |
| > 500 | > 500 | Cn1c(=O)c2c(nc(N3CCN(Cc4cn(CCCN5C(=O)c6ccccc6S5(=O)=O)nn4)CC3)n2C)n(C)c1=O [Compound 12n, 8-(4-((1-(3-(1,1-Dioxido-3-oxobenzo[d]isothiazol-2(3H)-yl)propyl)-1H-1,2,3-triazol-4-yl)methyl)piperazin-1-yl)-1,3,7-trimethyl-3,7-dihydro-1H-purine-2,6-dione] | > 500 |
| 260 ± 2.2 | 371 ± 2.5 | CCCCCCn1cc(CN2CCN(c3nc4c(c(=O)n(C)c(=O)n4C)n3C)CC2)nn1 [Compound 12i, 8-(4-((1-Hexyl-1H-1,2,3-triazol-4-yl)methyl)piperazin-1-yl)-1,3,7-trimethyl-3,7-dihydro-1H-purine-2,6-dione] | 371 ± 2.3 |
| > 500 | > 500 | Cn1c(=O)c2c(nc(N3CCN(Cc4cn(CCc5ccccc5)nn4)CC3)n2C)n(C)c1=O [Compound 12e, 1,3,7-Trimethyl-8-(4-((1-phenethyl-1H-1,2,3-triazol-4-yl)methyl)piperazin-1-yl)-3,7-dihydro-1H-purine-2,6-dione] | > 500 |
| > 500 | > 500 | Cn1c(=O)c2c(nc(N3CCN(Cc4cn(CCCCN5C(=O)c6ccccc6S5(=O)=O)nn4)CC3)n2C)n(C)c1=O [Compound 12m, 8-(4-((1-(4-(1,1-Dioxido-3-oxobenzo[d]isothiazol-2(3H)-yl)butyl)-1H-1,2,3-triazol-4-yl)methyl)piperazin-1-yl)-1,3,7-trimethyl-3,7-dihydro-1H-purine-2,6-dione] | > 500 |

The remaining lines, values behind:

| Compound | IC50 (MCF-7 cell line) [µM] | IC50 (A-375 cell line) [µM] | IC50 (HEK-293 cell line) [µM] |
| --- | --- | --- | --- |
| Cn1c(=O)c2c(nc(N3CCN(Cc4cn(CC(=O)OCc5ccccc5)nn4)CC3)n2C)n(C)c1=O [Compound 12b, Benzyl 2-(4-((4-(1,3,7-trimethyl-2,6-dioxo-2,3,6,7-tetrahydro-1H-purin-8-yl)piperazin-1-yl)methyl)-1H-1,2,3-triazol-1-yl)acetate] | > 500 | > 500 | > 500 |
| Cn1c(=O)c2c(nc(N3CCN(Cc4cn(C(c5ccccc5)c5ccccc5)nn4)CC3)n2C)n(C)c1=O [Compound 12c, 8-(4-((1-Benzhydryl-1H-1,2,3-triazol-4-yl)methyl)piperazin-1-yl)-1,3,7-trimethyl-3,7-dihydro-1H-purine-2,6-dione] | > 500 | > 500 | > 500 |
| Cc1ccc(Cn2cc(CN3CCN(c4nc5c(c(=O)n(C)c(=O)n5C)n4C)CC3)nn2)cc1 [Compound 12f, 1,3,7-Trimethyl-8-(4-((1-(4-methylbenzyl)-1H-1,2,3-triazol-4-yl)methyl)piperazin-1-yl)-3,7-dihydro-1H-purine-2,6-dione] | > 500 | > 500 | > 500 |
| CN(Cc1cnc2nc(N)nc(N)c2n1)c1ccc(C(=O)N[C@@H](CCC(=O)O)C(=O)O)cc1 [MTX, methotrexate, reference compound] | 343 ± 3.6 | 418 ± 2 | 199 ± 2.4 |
| CCCCCCCCCCn1cc(CN2CCN(c3nc4c(c(=O)n(C)c(=O)n4C)n3C)CC2)nn1 [Compound 12k, 8-(4-((1-Decyl-1H-1,2,3-triazol-4-yl)methyl)piperazin-1-yl)-1,3,7-trimethyl-3,7-dihydro-1H-purine-2,6-dione] | 175 ± 3.2 | 367 ± 3.4 | > 500 |
| Cn1c(=O)c2c(nc(N3CCN(Cc4cn(Cc5ccccc5)nn4)CC3)n2C)n(C)c1=O [Compound 12a, 8-(4-((1-Benzyl-1H-1,2,3-triazol-4-yl)methyl)piperazin-1-yl)-1,3,7-trimethyl-3,7-dihydro-1H-purine-2,6-dione] | > 500 | > 500 | > 500 |
| CCOC(=O)CCCn1cc(CN2CCN(c3nc4c(c(=O)n(C)c(=O)n4C)n3C)CC2)nn1 [Compound 12g, Ethyl 4-(4-((4-(1,3,7-trimethyl-2,6-dioxo-2,3,6,7-tetrahydro-1H-purin-8-yl)piperazin-1-yl)methyl)-1H-1,2,3-triazol-1-yl)butanoate] | > 500 | > 500 | > 500 |
